# Experimental data pooled from the literature.
# Each line is one published result; the experiments were not run side by side.
# Target: Protein kinase C alpha type (PRKCA, Homo sapiens, UniProt P17252)
Compound,effect on,mode,method,concentration,endpoint,result
Cc1cnc(NC2CCOCC2)nc1-n1cnc(C(=O)NC(CN)c2cc(F)cc(Cl)c2)c1 (stereo not shown),enzyme activity,inhibitor,radiometric,1 µM,remaining activity,100%
COc1cc(Nc2cnc(C#N)c(O[C@H](C)CN(C)C)n2)ncc1-c1cnn(C)c1,enzyme activity,inhibitor,radiometric,1 µM,remaining activity,115%
CN(C)C[C@H]1CCn2c(c(C3=C(c4cn(C)c5ccccc45)C(=O)NC3=O)c3ccccc32)C1,cell-free assay,,,0.5 µM,remaining signal,2.58%
O=C(Nc1cnn(-c2csc(C(=O)NC3COC3)c2)c1)Nc1ccccc1Cl,enzyme activity,inhibitor,,5 µM,remaining activity,101%
COc1cc2ncnc(Nc3ccc(Oc4ccccc4)c(C)c3C)c2cc1OC,enzyme activity,inhibitor,,1 µM,inhibition,8%
Cc1[nH]c(/C=C2\C(=O)Nc3ccc(F)cc32)c(C)c1C(=O)N[C@H]1CCN(C(=O)N(C)C)C1,enzyme activity,inhibitor,,1 µM,remaining activity,106%
Cc1ccc(NC(=O)c2ccc(C)c(C(F)(F)F)c2)cc1C#Cc1nn(C2CCC(O)CC2)c2ncnc(N)c12 (stereo not shown),cell-free assay,,,10 µM,remaining signal,110%
CCN(CC)c1ccc(C2=NNC(=O)CC2C)cc1[N+](=O)[O-] (stereo not shown),enzyme activity,inhibitor,,10 µM,remaining activity,21%
COc1cc(Cl)c(C(=O)N[C@@H](CN[C@H]2CC[C@@H](N)CC2)Cc2ccc(C#N)cc2)cc1-c1ccc(CN[C@H](C)c2ccc(C)cc2)o1,enzyme activity,inhibitor,,1 µM,remaining activity,97%
CCN(CC)CCNC(=O)c1c(C)[nH]c(/C=C2\C(=O)Nc3ccc(F)cc32)c1C,enzyme activity,inhibitor,,0.1 µM,remaining activity,101%
O=C(Nc1cnn(-c2csc(C(=O)NC3COC3)c2)c1)Nc1c(F)cccc1Cl,enzyme activity,inhibitor,,5 µM,remaining activity,90.7%
CN(C)CCCn1cc(C2=C(c3c[nH]c4ccccc34)C(=O)NC2=O)c2ccccc21,cell-free assay,,,0.5 µM,remaining signal,6.27%
Cc1ccc(Nc2nccc(N(C)c3ccc4c(C)n(C)nc4c3)n2)cc1S(N)(=O)=O,enzyme activity,inhibitor,,10 µM,inhibition,10%
C=CC(=O)Nc1cc(Nc2nccc(Nc3cc(Cl)c(F)cc3C(C)(C)O)n2)c(OC)cc1N1CC[C@@H](N(C)C)C1,enzyme activity,inhibitor,,1 µM,inhibition,13%
O=C(CSc1nc2nccnc2c(=O)n1CCc1ccccc1)Nc1nccs1,enzyme activity,inhibitor,,10 µM,inhibition,15%
COc1cc(/C=C/C(=O)CC(=O)/C=C/c2ccc(O)c(OC)c2)ccc1O,enzyme activity,inhibitor,,1 µM,activity vs control,106%
Cc1ccc(-n2nc(C(C)(C)C)cc2NC(=O)Nc2ccc(OCCN3CCOCC3)c3ccccc23)cc1,enzyme activity,inhibitor,,10 µM,inhibition,9%
FC(F)c1nc2ccccc2n1-c1nc(N2CCOCC2)nc(N2CCOCC2)n1,enzyme activity,inhibitor,,10 µM,remaining activity,86%
FC(F)(F)Oc1cccc(-c2cnc3ccc(-c4ccncc4)nn23)c1,enzyme activity,inhibitor,radiometric,5 µM,activity vs control,91%
CN(c1ncccc1CNc1nc(Nc2ccc3c(c2)CC(=O)N3)ncc1C(F)(F)F)S(C)(=O)=O,enzyme activity,inhibitor,,1 µM,inhibition,28.4%
CC(C)(C)c1nc(-c2cccc(NS(=O)(=O)c3c(F)cccc3F)c2F)c(-c2ccnc(N)n2)s1,enzyme activity,inhibitor,radiometric,1 µM,remaining activity,100%
CNC(=O)c1cc(Oc2ccc(NC(=O)Nc3ccc(Cl)c(C(F)(F)F)c3)cc2)ccn1,cell-free assay,,,0.5 µM,remaining signal,96.8%
